What is called pIC50 is the negative decadic logarithm of the IC50, by convention in mol/L. Higher therefore signals a low IC50.

The results in this text go back to ChEMBL document CHEMBL1151786, “Triphenylmethylamides (TPMAs): Structure-activity relationship of compounds that induce apoptosis in melanoma cells” (Bioorg Med Chem Lett, 2008).

pIC50: −log10 of the molar value. In brackets after ≈: the same amount, converted by molar mass. Activity calls are given as the source filed them. The rule behind the calls is not given here.

Data set [1] deals with U-937. The data set can be described thus: Induction of apoptosis in human U937 cells assessed as viable cells at 100 uM after 48 hrs by flow cytometry using FITC-conjugated annexin V and propidium iodide staining relative to control. It is filed as functional. To be noted: U-937, 48 h, read-out: Activity. In outline: (§1)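 U-937 cells were exposed for 48 h to 100 µM compound or to vehicle. Cells were stained with FITC-conjugated Annexin V to detect phosphatidylserine externalization and with propidium iodide to test membrane integrity, then quantified by flow cytometry. Quadrants were scored, with Annexin V-positive/propidium iodide-negative taken as early apoptotic.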
(A flow cytometer gives signals particle by particle.)

The test system of data set [2] is U-937. In words: Antiproliferative activity against human U937 cells after 72 hrs by SRB assay. In kind it is functional, cell-based. To be noted: U-937, 72 h. In outline: (§2)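 Cancer cell lines were incubated with compound for 72 h. Growth or viability was measured by a method given in the supporting information. IC50 values are averages with standard deviations from three independent experiments.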

The subject of data set [3] is U-937. In words: Induction of late apoptosis in human U937 cells at 100 uM after 48 hrs by flow cytometry using FITC-conjugated annexin V and propidium iodide staining relative to control. It is filed as functional. The gist of the method:
as §1

In data set [4] the test system is HL-60. The data set can be described thus: Cell cycle arrest in human HL60 cells assessed as accumulation at G1 phase at 20 uM after 6 hrs by flow cytometry using propidium iodide staining. In kind it is functional, cell-based. In outline: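 HL-60 cells were treated for 6 h with 20 µM compound or with vehicle alone. They were then stained with propidium iodide and analysed by flow cytometry for the percentage of cells in G0/G1, S and G2/M.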

The next data set deals with PC-12. The data set can be described thus: Antiproliferative activity against rat PC12 cells after 72 hrs by SRB assay. In kind it is functional, cell-based. To be noted: PC-12, 72 h. In outline:
as §2
In general terms: Sulforhodamine B stains cellular protein and so reports cell mass.

In the next data set the test system is SK-MEL-5. The data set can be described thus: Growth inhibition of human SK-MEL-5 cells after 72 hrs by SRB assay. In kind it is functional, cell-based. Conditions: SK-MEL-5, 72 h. The gist of the method: (§3)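 Melanoma cells were exposed to a range of compound concentrations for 72 h. Growth inhibition was read as biomass by sulforhodamine B staining. IC50 is the average of three separate occasions, given with standard deviation, from dose–response curves.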

The subject of data set [5] is U-937. In words: Induction of apoptosis in human U937 cells assessed as nonviable necrotic cells at 100 uM after 48 hrs by flow cytometry using FITC-conjugated annexin V and propidium iodide staining relative to control. It is filed as functional. In outline: as §1
A further data set deals with UACC-62. The data set can be described thus: Growth inhibition of human UACC62 cells after 72 hrs by SRB assay. To be noted: UACC-62, 72 h. In kind it is functional, cell-based. In outline: as §3
Data set [6] is described as follows: Aqueous solubility in phosphate-buffered saline at pH 7.4. It is filed as physicochemical. To be noted: read-out: Stability.
Data set [7] has as its system U-937. The data set can be described thus: Induction of early apoptosis in human U937 cells at 100 uM after 48 hrs by flow cytometry using FITC-conjugated annexin V and propidium iodide staining relative to control. It is filed as functional. In outline:
as §1

The subject of data set [8] is HL-60. The data set can be described thus: Antiproliferative activity against human HL60 cells after 72 hrs by SRB assay. In kind it is functional, cell-based. Conditions: HL-60, 72 h. The gist of the method:
as §2

The next data set deals with MCF7. In words: Antiproliferative activity against human MCF7 cells after 72 hrs by SRB assay. It is filed as functional, cell-based. To be noted: MCF7, 72 h. In outline:
as §2

In the case of `O=C(NCCc1ccccc1)C(c1ccccc1)(c1ccccc1)c1ccc(O)c(O)c1`, in the data set on U-937 [1], the viability at 100 µM came out at 5.48%. The pIC50 in the data set on U-937 [2] was 5.23; in the data set with PC-12 it was 4.07; in the data set on SK-MEL-5 it was 5.38; with UACC-62 it was 5.68; with HL-60 [8], 5.21; in the data set with MCF7 it was 5.09. For the same compound, the Activity in the data set on U-937 [3] was 58.56%; in the data set on U-937 [5], 12.79%; with U-937 [7] it was 23.17%. The result with HL-60 [4] was Active. Also, the solubility in data set [6] came out at 80 µM (≈ 33.9 µg/mL).

Consider `O=C(NCCc1ccccc1)C(c1ccccc1)(c1ccccc1)c1ccccc1`, for which the pIC50 with U-937 [2] is 5.02; with PC-12, 4.51; with SK-MEL-5, 5.24; in the data set on UACC-62, 5.08; in the data set on HL-60 [8], 5.11; in the data set on MCF7 it was 5.15. The result in the data set on HL-60 [4] was Active.

Regarding `O=C(CCCC(c1ccccc1)(c1ccccc1)c1ccccc1)NCCc1ccccc1`, in the data set on HL-60 [4], the result was Active. Also, the pIC50 in the data set with SK-MEL-5 was 5.27; with UACC-62 it was 4.59.

Take `COC(=O)[C@@H](Cc1ccccc1)NC(=O)CCCC(c1ccccc1)(c1ccccc1)c1ccccc1`: the negative-log IC50 (pIC50) in the data set with SK-MEL-5 is 5.24; in the data set with UACC-62, 4.35.

As for `COC(=O)[C@@H](Cc1ccccc1)NC(=O)C(c1ccccc1)(c1ccccc1)c1ccccc1`, the pIC50 in the data set on U-937 [2] was 5.14; with PC-12, 4.80; in the data set on SK-MEL-5, 5.24; in the data set on UACC-62 it was 4.85; with HL-60 [8], 5.14; with MCF7 it was 5.10. The result with HL-60 [4] was Active. In addition, in [6], the solubility amounted to 20 µM (≈ 8.99 µg/mL).

Regarding `COC(=O)[C@@H](Cc1ccccc1)NC(=O)CCC(c1ccccc1)(c1ccccc1)c1ccccc1`, the pIC50 in the data set with U-937 [2] is 5.17; with PC-12, 4.13; in the data set on SK-MEL-5, 5.60; in the data set on UACC-62 it was 4.40; with HL-60 [8], 5.22; in the data set with MCF7, 5.21.

`COC(=O)[C@@H](Cc1ccccc1)NC(=O)C(c1ccccc1)(c1ccccc1)c1cccs1`: the pIC50 is 4.92 with SK-MEL-5 and 4.68 in the data set with UACC-62.

Regarding `O=C(NCCc1ccccc1)C(c1ccccc1)(c1ccccc1)c1ccc(O)cc1`, the pIC50 was 5.09 in the data set with SK-MEL-5 and 4.89 in the data set on UACC-62.

As to `O=C(NCCc1ccccc1)C1(c2ccccc2)c2ccccc2-c2ccccc21`, the pIC50 in the data set on SK-MEL-5 and in the data set with UACC-62 was 4.70 each time.

Consider `O=C(NCCc1ccccc1)C(c1ccccc1)(c1ccccc1)c1cccs1`, for which the pIC50 in the data set with SK-MEL-5 was 5.05; in the data set on UACC-62, 4.89.

For `O=C(CC(c1ccccc1)(c1ccccc1)c1ccccc1)NCCc1ccccc1`, the pIC50 with SK-MEL-5 is 4.77; in the data set on UACC-62 it was 4.30.

Consider `COC(=O)[C@@H](Cc1ccccc1)NC(=O)C1(c2ccccc2)c2ccccc2-c2ccccc21`, for which the pIC50 in the data set with SK-MEL-5 was 4.64; with UACC-62, 4.57.

As to `COc1ccc(C(C(=O)NCCc2ccccc2)(c2ccccc2)c2ccccc2)cc1`, the result in the data set with HL-60 [4] was Active. Besides, the pIC50 in the data set on SK-MEL-5 is 4.54; in the data set with UACC-62, 4.89.

As for `COC(=O)[C@@H](Cc1ccccc1)NC(=O)C(c1ccccc1)(c1ccc(O)cc1)c1ccc(O)cc1`, the results for the pIC50 in the data set with SK-MEL-5 and in the data set with UACC-62 were 5.17 and 4.70, respectively.

On to `O=C(NCCc1ccccc1)C(c1ccc(O)cc1)(c1ccc(O)cc1)c1ccc(O)cc1`, for which the values for the pIC50 with SK-MEL-5 and in the data set with UACC-62 were 4.44 and 4.15, respectively.

On to `COC(=O)[C@@H](Cc1ccccc1)NC(=O)C(c1ccc(O)cc1)(c1ccc(O)cc1)c1ccc(O)cc1`, for which the pIC50 is 4.89 with SK-MEL-5 and 4.57 in the data set with UACC-62.

On to `O=C(CCC(c1ccccc1)(c1ccccc1)c1ccccc1)NCCc1ccccc1`, for which the pIC50 was 5.26 in the data set on SK-MEL-5 and 4.30 with UACC-62.

As for `COC(=O)[C@@H](Cc1ccccc1)NC(=O)C(c1ccccc1)(c1ccc(OC)cc1)c1ccc(OC)cc1`, the pIC50 with SK-MEL-5 was 4.62; with UACC-62 it was less than 4.00.

For the compound `COC(=O)[C@@H](Cc1ccccc1)NC(=O)CC(c1ccccc1)(c1ccccc1)c1ccccc1`, the results for the pIC50 in the data set on SK-MEL-5 and with UACC-62 were 5.29 and less than 4.00, respectively.

`COc1ccc(C(C(=O)NCCc2ccccc2)(c2ccccc2)c2ccc(OC)cc2)cc1`: the outcome in the data set on HL-60 [4] was Active. The values for the pIC50 in the data set with SK-MEL-5 and with UACC-62 were 4.85 and 4.70, respectively.

Take `COc1ccc(C(C(=O)NCCc2ccccc2)(c2ccc(OC)cc2)c2ccc(OC)cc2)cc1`: the pIC50 was 4.70 in the data set with SK-MEL-5 and less than 4.00 in the data set on UACC-62.

`COC(=O)[C@@H](Cc1ccccc1)NC(=O)C(c1ccccc1)(c1ccccc1)c1ccc(OC)cc1`: the pIC50 in the data set with SK-MEL-5 was 5.21; in the data set with UACC-62, 4.57.

Regarding `O=C(NCCc1ccccc1)C(c1ccccc1)(c1ccc(O)cc1)c1ccc(O)cc1`, the pIC50 with SK-MEL-5 is 5.07; with UACC-62, 4.33.

`COC(=O)[C@@H](Cc1ccccc1)NC(=O)C(c1ccccc1)(c1ccccc1)c1ccc(O)cc1`: the pIC50 with SK-MEL-5 is 5.09; with UACC-62, 4.68.

Regarding `COC(=O)[C@@H](Cc1ccccc1)NC(=O)C(c1ccc(OC)cc1)(c1ccc(OC)cc1)c1ccc(OC)cc1`, the values for the pIC50 in the data set with SK-MEL-5 and with UACC-62 were 4.31 and less than 4.00, respectively.
